In ChEMBL document CHEMBL4819122, “Novel 4-(piperazin-1-yl)quinolin-2(1H)-one bearing thiazoles with antiproliferative activity through VEGFR-2-TK inhibition” (Bioorg Med Chem, 2021):
Calls of active or inactive are those of the source. The rule behind the calls is not given here.

Tests used:
[1] = tested on: DU-145; experiment: Cytotoxicity against human DU-145 assessed as growth inhibition at 10 uM by NCI protocol relative to control; assay type: functional; conditions: read-out: GI
In short: (§1)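 Run by NCI as a single-dose screen at 10 μM across the sixty-cell-line panel, which covers nine human tumour tissue types. The read-out is percent growth inhibition of treated cells relative to untreated cells.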

[2] = tested on: T47D; experiment: Cytotoxicity against human T47D cells assessed as reduction in cell viability after 3 hrs by MTT assay
[3] = tested on: HL-60; experiment: Cytotoxicity against human HL60 assessed as growth inhibition at 10 uM by NCI protocol relative to control; assay type: functional; conditions: read-out: GI; in short: as §1
[4] = tested on: SK-MEL-2; experiment: Cytotoxicity against human SK-MEL-2 assessed as growth inhibition at 10 uM by NCI protocol relative to control; assay type: functional; conditions: read-out: GI; in short: as §1
[5] = tested on: U-251; experiment: Cytotoxicity against human U251 assessed as growth inhibition at 10 uM by NCI protocol relative to control; assay type: functional; conditions: read-out: GI
In short: (§2)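 Run by the NCI under its standard protocol: one dose of 10 μM against a sixty-line panel from nine human tumour tissues. Result given as percent growth inhibition of treated cells relative to untreated cells.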

[6] = tested on: MDA-MB-435; experiment: Cytotoxicity against human MDA-MB-435 assessed as growth inhibition at 10 uM by NCI protocol relative to control; assay type: functional, cell-based; in short: as §1
[7] = tested on: OVCAR-8; experiment: Cytotoxicity against human OVCAR-8 assessed as growth inhibition at 10 uM by NCI protocol relative to control; assay type: functional; conditions: read-out: GI; in short: as §1
[8] = tested on: SNB-75; experiment: Cytotoxicity against human SNB-75 assessed as growth inhibition at 10 uM by NCI protocol relative to control; assay type: functional; conditions: read-out: GI; in short: as §2
[9] = tested on: A498; experiment: Cytotoxicity against human A498 assessed as growth inhibition at 10 uM by NCI protocol relative to control; assay type: functional; conditions: read-out: GI; in short: as §1
[10] = tested on: COLO 205; experiment: Cytotoxicity against human COLO 205 assessed as growth inhibition at 10 uM by NCI protocol relative to control; assay type: functional; conditions: read-out: GI; in short: as §1
[11] = tested on: MDA-MB-468; experiment: Cytotoxicity against human MDA-MB-468 assessed as growth inhibition at 10 uM by NCI protocol relative to control; assay type: functional; conditions: read-out: GI; in short: as §1
[12] = tested on: TK-10; experiment: Cytotoxicity against human TK-10 assessed as growth inhibition at 10 uM by NCI protocol relative to control; assay type: functional; conditions: read-out: GI; in short: as §2
[13] = tested on: HT-29; experiment: Cytotoxicity against human HT29 assessed as growth inhibition at 10 uM by NCI protocol relative to control; assay type: functional; conditions: read-out: GI; in short: as §1
[14] = tested on: NCI-H322M; experiment: Cytotoxicity against human NCI-H322M assessed as growth inhibition at 10 uM by NCI protocol relative to control; assay type: functional; conditions: read-out: GI; in short: as §1
[15] = tested on: SW-620; experiment: Cytotoxicity against human SW-620 assessed as growth inhibition at 10 uM by NCI protocol relative to control; assay type: functional; conditions: read-out: GI; in short: as §2
[16] = tested on: RXF 393; experiment: Cytotoxicity against human RXF 393 assessed as growth inhibition at 10 uM by NCI protocol relative to control; assay type: functional; conditions: read-out: GI; in short: as §1
[17] = tested on: NCI-H23; experiment: Cytotoxicity against human NCI-H23 assessed as growth inhibition at 10 uM by NCI protocol relative to control; assay type: functional; conditions: read-out: GI; in short: as §1
[18] = tested on: OVCAR-3; experiment: Cytotoxicity against human OVCAR-3 assessed as growth inhibition at 10 uM by NCI protocol relative to control; assay type: functional; conditions: read-out: GI; in short: as §1
[19] = tested on: KM12; experiment: Cytotoxicity against human KM12 assessed as growth inhibition at 10 uM by NCI protocol relative to control; assay type: functional; conditions: read-out: GI; in short: as §1
[20] = tested on: EKVX; experiment: Cytotoxicity against human EKVX assessed as growth inhibition at 10 uM by NCI protocol relative to control; assay type: functional; conditions: read-out: GI; in short: as §1
[21] = tested on: CAKI-1; experiment: Cytotoxicity against human Caki1 assessed as growth inhibition at 10 uM by NCI protocol relative to control; assay type: functional; conditions: read-out: GI; in short: as §1
[22] = tested on: BT-549; experiment: Cytotoxicity against human BT-549 assessed as growth inhibition at 10 uM by NCI protocol relative to control; assay type: functional; conditions: read-out: GI; in short: as §1
[23] = tested on: UO-31; experiment: Cytotoxicity against human UO31 assessed as growth inhibition at 10 uM by NCI protocol relative to control; assay type: functional; conditions: read-out: GI; in short: as §2
[24] = tested on: SK-OV-3; experiment: Cytotoxicity against human SK-OV-3 assessed as growth inhibition at 10 uM by NCI protocol relative to control; assay type: functional; conditions: read-out: GI; in short: as §1
[25] = tested on: ACHN; experiment: Cytotoxicity against human ACHN assessed as growth inhibition at 10 uM by NCI protocol relative to control; assay type: functional; conditions: read-out: GI; in short: as §1
[26] = tested on: UACC-257; experiment: Cytotoxicity against human UACC-257 assessed as growth inhibition at 10 uM by NCI protocol relative to control; assay type: functional; conditions: read-out: GI; in short: as §2
[27] = tested on: Malme-3M; experiment: Cytotoxicity against human MALME-3M assessed as growth inhibition at 10 uM by NCI protocol relative to control; assay type: functional; conditions: read-out: GI; in short: as §1
[28] = tested on: NCI/ADR-RES; experiment: Cytotoxicity against human NCl/ADR-RES assessed as growth inhibition at 10 uM by NCI protocol relative to control; assay type: functional; conditions: read-out: GI; in short: as §1
[29] = tested on: NCI-H522; experiment: Cytotoxicity against human NCI-H522 assessed as growth inhibition at 10 uM by NCI protocol relative to control; assay type: functional; conditions: read-out: GI; in short: as §1
[30] = tested on: UACC-62; experiment: Cytotoxicity against human UACC-62 assessed as growth inhibition at 10 uM by NCI protocol relative to control; assay type: functional; conditions: read-out: GI; in short: as §2
[31] = tested on: SK-MEL-28; experiment: Cytotoxicity against human SK-MEL-28 assessed as growth inhibition at 10 uM by NCI protocol relative to control; assay type: functional; conditions: read-out: GI; in short: as §1
[32] = tested on: SF-539; experiment: Cytotoxicity against human […] assessed as growth inhibition at 10 uM by NCI protocol relative to control; assay type: functional; conditions: read-out: GI; in short: as §1
[33] = tested on: HCT-15; experiment: Cytotoxicity against human HCT-15 assessed as growth inhibition at 10 uM by NCI protocol relative to control; assay type: functional; conditions: read-out: GI; in short: as §1
[34] = tested on: T47D; experiment: Cytotoxicity against human T-47D assessed as growth inhibition at 10 uM by NCI protocol relative to control; assay type: functional; conditions: read-out: GI; in short: as §2
[35] = tested on: MCF7; experiment: Cytotoxicity against human MCF7 assessed as growth inhibition at 10 uM by NCI protocol relative to control; assay type: functional; conditions: read-out: GI; in short: as §1
[36] = tested on: SNB-19; experiment: Cytotoxicity against human SNB-19 assessed as growth inhibition at 10 uM by NCI protocol relative to control; assay type: functional; conditions: read-out: GI; in short: as §2
[37] = tested on: MDA-MB-231; experiment: Cytotoxicity against human MDA-MB-231 assessed as growth inhibition at 10 uM by NCI protocol relative to control; assay type: functional; conditions: read-out: GI; in short: as §1
[38] = tested on: M14; experiment: Cytotoxicity against human M14 assessed as growth inhibition at 10 uM by NCI protocol relative to control; assay type: functional; conditions: read-out: GI; in short: as §1
[39] = tested on: IGROV-1; experiment: Cytotoxicity against human IGROVI assessed as growth inhibition at 10 uM by NCI protocol relative to control; assay type: functional; conditions: read-out: GI; in short: as §1
[40] = tested on: A549; experiment: Cytotoxicity against human A549 assessed as growth inhibition at 10 uM by NCI protocol relative to control; assay type: functional; conditions: read-out: GI; in short: as §1
[41] = tested on: SF-268; experiment: Cytotoxicity against human SF-268 assessed as growth inhibition at 10 uM by NCI protocol relative to control; assay type: functional; conditions: read-out: GI; in short: as §1
[42] = tested on: HOP-92; experiment: Cytotoxicity against human HOP-92 assessed as growth inhibition at 10 uM by NCI protocol relative to control; assay type: functional; in short: as §1
[43] = tested on: SF-295; experiment: Cytotoxicity against human SF-295 assessed as growth inhibition at 10 uM by NCI protocol relative to control; assay type: functional; conditions: read-out: GI; in short: as §1

## O=C(CN1CCN(c2cc(=O)n(-c3ccccc3)c3ccccc23)CC1)Nc1nc(-c2ccc(Cl)cc2)cs1
[1]
  inhibition of growth at 10 µM: 38.4%
[2]
  IC50: 30.2 µM
[3]
  inhibition of growth at 10 µM: 73.8%
[4]
  inhibition of growth at 10 µM: 24.4%
[5]
  inhibition of growth at 10 µM: 36.2%
[6]
  growth inhibition (GI): inactive
[7]
  inhibition of growth at 10 µM: 40.6%
[8]
  inhibition of growth at 10 µM: 32.5%
[9]
  inhibition of growth at 10 µM: 59.2%
[10]
  inhibition of growth at 10 µM: 42.7%
[11]
  inhibition of growth at 10 µM: 90.4%
[12]
  inhibition of growth at 10 µM: 37.6%
[13]
  inhibition of growth at 10 µM: 36.2%
[14]
  inhibition of growth at 10 µM: 10.9%
[15]
  inhibition of growth at 10 µM: 25.7%
[16]
  inhibition of growth at 10 µM: 33%
[17]
  inhibition of growth at 10 µM: 50.2%
[18]
  inhibition of growth at 10 µM: 32.9%
[19]
  inhibition of growth at 10 µM: 35.3%
[20]
  inhibition of growth at 10 µM: 57.3%
[21]
  inhibition of growth at 10 µM: 50.4%
[22]
  inhibition of growth at 10 µM: 53.5%
[23]
  inhibition of growth at 10 µM: 70.5%
[24]
  inhibition of growth at 10 µM: 28.6%
[25]
  inhibition of growth at 10 µM: 44.9%
[26]
  inhibition of growth at 10 µM: 72%
[27]
  inhibition of growth at 10 µM: 44.9%
[28]
  inhibition of growth at 10 µM: 45.1%
[29]
  inhibition of growth at 10 µM: 43.7%
[30]
  inhibition of growth at 10 µM: 38.5%
[31]
  inhibition of growth at 10 µM: 30.8%
[32]
  inhibition of growth at 10 µM: 23.9%
[33]
  inhibition of growth at 10 µM: 60.3%
[34]
  inhibition of growth at 10 µM: 75.7%
[35]
  inhibition of growth at 10 µM: 79.9%
[36]
  inhibition of growth at 10 µM: 36%
[37]
  inhibition of growth at 10 µM: 25.3%
[38]
  inhibition of growth at 10 µM: 50.2%
[39]
  inhibition of growth at 10 µM: 34.5%
[40]
  inhibition of growth at 10 µM: 47.4%
[41]
  inhibition of growth at 10 µM: 45.5%
[42]
  growth inhibition (GI): inactive
[43]
  inhibition of growth at 10 µM: 37.4%
